# Source: publication PMC5816172 (Proceedings of the National Academy of Sciences of the …, 2018)
# Entries after “also recorded” stand apart in the source; their conditions may differ. Like-named read-outs stand apart in the source and are kept apart here.
# Legend:
# IKK = assay: Flow cytometry of phosphokinases in spleen cells from treated mice; type: in vivo, mouse
# Summary of the method: (§1)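 Mice were given test compound or saline vehicle. Spleen-derived CD11b+CD3− cells were analysed either fresh (steady state) or after 30 min of in vitro LPS stimulation. Phosphorylation of NF-κB, IκB, IKK and IRAK4 was assessed by flow cytometry. Data are mean ± SEM.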
# NLRP3 inflammasome [1] = assay: NLRP3 inflammasome stimulation of human monocyte-derived macrophages; type: cell-based; conditions: Macrophage
# Human recombinant NLRP3 = Human recombinant NLRP3 (Homo sapiens, UniProt Q96P20); assay: NLRP3 ATPase activity; type: biochemical; conditions: cell-free, 1 and 10 µM
# Sequence of Human recombinant NLRP3 (Q96P20 whole entry): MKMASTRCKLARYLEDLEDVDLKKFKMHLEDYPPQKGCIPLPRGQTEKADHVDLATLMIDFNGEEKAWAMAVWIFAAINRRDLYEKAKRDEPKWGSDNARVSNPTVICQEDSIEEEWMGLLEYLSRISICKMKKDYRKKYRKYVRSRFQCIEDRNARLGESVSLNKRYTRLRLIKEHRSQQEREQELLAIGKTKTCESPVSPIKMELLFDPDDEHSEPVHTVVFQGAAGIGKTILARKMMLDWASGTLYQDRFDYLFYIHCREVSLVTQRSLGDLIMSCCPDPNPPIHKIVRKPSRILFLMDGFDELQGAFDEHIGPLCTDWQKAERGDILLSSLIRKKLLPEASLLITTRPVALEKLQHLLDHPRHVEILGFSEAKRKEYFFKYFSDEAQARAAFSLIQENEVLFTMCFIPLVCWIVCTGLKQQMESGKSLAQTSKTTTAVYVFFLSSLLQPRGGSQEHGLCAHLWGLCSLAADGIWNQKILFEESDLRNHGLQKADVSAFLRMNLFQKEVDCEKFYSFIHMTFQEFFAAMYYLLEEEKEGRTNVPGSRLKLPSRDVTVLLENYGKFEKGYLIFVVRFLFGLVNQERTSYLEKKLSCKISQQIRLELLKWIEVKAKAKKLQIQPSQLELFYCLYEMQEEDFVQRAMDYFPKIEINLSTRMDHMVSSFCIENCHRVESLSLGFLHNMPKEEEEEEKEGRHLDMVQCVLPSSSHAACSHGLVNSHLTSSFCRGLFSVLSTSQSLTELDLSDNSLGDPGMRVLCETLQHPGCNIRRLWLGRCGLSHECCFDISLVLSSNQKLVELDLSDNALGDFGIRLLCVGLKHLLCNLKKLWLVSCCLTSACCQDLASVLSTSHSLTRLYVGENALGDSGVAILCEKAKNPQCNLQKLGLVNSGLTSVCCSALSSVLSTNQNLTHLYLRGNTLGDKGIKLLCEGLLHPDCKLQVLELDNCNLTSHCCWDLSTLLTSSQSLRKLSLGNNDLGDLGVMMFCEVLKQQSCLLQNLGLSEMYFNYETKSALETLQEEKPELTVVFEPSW
# Summary of the method: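 Cell-free ATPase activity of recombinant NLRP3 was measured with test compound (n = 3). Bay11-7082 and 3,4-methylenedioxy-β-nitrostyrene served as positive-control NLRP3 inhibitors (n = 2 each).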
# caspase-1 = assay: Caspase-1 activity assay in J774A.1 cell lysates; type: cell-based, mouse; conditions: J774A.1, LPS/NIG, 50 µM, P = 0.003
# Fyn = assay: Phosphoarray assay in HMDM; type: cell-based, human; conditions: LPS/nigericin, 10 µM, one donor
# Human safety study = type: in vivo
# Summary of the method: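 Phase 1 study in 35 healthy subjects receiving single oral doses or 8 consecutive daily doses of up to 1,000 mg. Monitoring covered treatment-emergent and non-treatment-emergent adverse events and vital signs. Serum lipids, urinalysis, liver function enzymes and acute phase proteins were compared with baseline in each cohort.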
# muscle metabolism = assay: Metabolomics analysis of quadriceps muscle after in vivo LPS challenge; design: species or system mouse; conditions: mice, muscle 2 h after LPS, vs vehicle
# Summary of the method: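 Mice were treated with test compound or vehicle and challenged with LPS i.p. Muscle was excised 2 h after LPS for metabolomic profiling of glutathione species, adenylates and TCA intermediates. Results are in arbitrary units, mean ± SEM, n = 3 mice per group.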
# NLRC4 inflammasome = NLRC4 inflammasome activation in J774A.1 cells; type: cell-based, mouse; conditions: J774A.1, LPS and flagellin
# Summary of the method: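 J774A.1 murine macrophages primed with LPS, then stimulated with the dsDNA analog Poly(dA:dT) for AIM2 or with flagellin for NLRC4, in the presence of test compound. Secreted mature IL-1β and TNFα were measured in supernatants. Data are mean ± SEM from three independent experiments.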
# [2] = tested on: mRNA levels of nlrp3, asc, caspase1, il1b, and il18; assay: Real-time PCR of inflammasome genes in J774A.1 cells; type: cell-based, mouse; conditions: J774A.1, LPS/ATP, 100 to 0.1 µM
# [3] = tested on: mice challenged with LPS-induced systemic inflammation; assay: In vivo LPS challenge; design: species or system mouse
# Summary of the method: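 Male C57BL/6J mice (22–26 g) received 200 mg/kg in 200 µL saline i.p. every 12 h × 5, or saline alone. One hour after the last dose: LPS (E. coli 055:B5) 5 mg/kg i.p., killed 2 h later. Peritoneal lavage with 10 mL cold PBS, spun 1,000 × g, 5 min. Spleen, lung, liver and quadriceps homogenates spun 13,000 × g, 20 min, 4 °C; cytokines normalised to total protein. n = 7–8 per group.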
# NLRP3 inflammasome [4] = assay: IL-1β release from freshly obtained human blood neutrophils; type: cell-based; conditions: primary human neutrophils
# Summary of the method: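 Freshly obtained human blood neutrophils were stimulated with LPS and ATP with test compound at 0.1, 1 and 10 µM. Supernatant IL-1β was measured by ELISA, and mature 17 kDa IL-1β by Western blot. IL-1β precursor was measured in the cell lysates. Data are mean ± SEM of cells from three healthy donors.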
# IRAK4 = assay: Flow cytometry of phosphokinases in spleen cells from treated mice; type: in vivo, mouse
# Summary of the method: as §1
# IκB = assay: as above; type: in vivo, mouse
# Summary of the method: as §1
# J774A.1 cells = assay: LDH release from J774A.1 cells; type: cell-based, mouse; conditions: J774A.1, LPS/ATP, P < 0.05
# Summary of the method: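 J774A.1 cells were stimulated with LPS plus ATP in the presence of increasing concentrations of test compound. LDH release was measured and reported as mean ± SEM. Data are representative of three independent experiments.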
# P2X7R = P2X7R (Homo sapiens, UniProt Q99572); assay: Whole-cell patch-clamp recordings on LPS-primed U937 cells; type: cell-based; conditions: 100 µM BzATP, OLT1177 0.1 nM and 100 µM
# Sequence of P2X7R (Q99572 whole entry, the tested form may be a part): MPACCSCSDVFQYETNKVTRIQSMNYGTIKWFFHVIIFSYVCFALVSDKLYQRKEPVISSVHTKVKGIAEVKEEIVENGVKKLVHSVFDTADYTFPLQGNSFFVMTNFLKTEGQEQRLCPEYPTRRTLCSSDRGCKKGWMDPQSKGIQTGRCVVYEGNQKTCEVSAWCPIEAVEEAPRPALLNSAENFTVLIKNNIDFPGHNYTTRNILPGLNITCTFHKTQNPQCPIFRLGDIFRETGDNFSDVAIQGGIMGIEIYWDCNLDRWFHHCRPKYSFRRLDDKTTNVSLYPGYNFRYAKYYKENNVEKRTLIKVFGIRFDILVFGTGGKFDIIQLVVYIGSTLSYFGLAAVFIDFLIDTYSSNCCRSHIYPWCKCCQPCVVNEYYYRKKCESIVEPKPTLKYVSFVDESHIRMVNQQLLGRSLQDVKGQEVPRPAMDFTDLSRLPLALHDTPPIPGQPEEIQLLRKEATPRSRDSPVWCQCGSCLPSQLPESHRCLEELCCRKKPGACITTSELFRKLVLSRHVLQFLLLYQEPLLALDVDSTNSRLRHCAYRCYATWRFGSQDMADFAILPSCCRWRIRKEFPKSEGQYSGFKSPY
# Summary of the method: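 U937 cells on poly-L-lysine-coated dishes were primed with 1 μg/mL E. coli LPS for 5 h. Whole-cell patch clamp at room temperature, holding −60 mV. BzATP was diluted from a 100-mM stock to 100 µM in bath solution and applied by pressure microperfusion. Test compound (0.1 nM, 100 µM) was given in parallel cultures. ΔI compared by Wilcoxon signed-rank, shown as median with 25th–75th percentiles.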
# [5] = fresh CD11b+CD3- spleen cells, mice 200 mg/kg i.p. x5, vs vehicle
# [6] = spleen cells from treated mice, LPS 30 min ex vivo
# [7] = 200 mg/kg i.p. every 12 h for five doses, 2 h after i.p. LPS 5 mg/kg
# [8] = 200 mg/kg i.p. x5, 2 h after LPS, organ homogenates
structure (smiles),measurement,setting,value
CS(=O)(=O)CCC#N [OLT1177],steady-state phosphorylated IKK,IKK; [5],no statistically significant changes
same,phosphorylated IKK after in vitro LPS,IKK; [6],significant reduction
same,inhibition at 1 µM,NLRP3 inflammasome [1]; read-out: maximal inhibition of IL-1β secretion,60%
same,inhibition at 1 µM,NLRP3 inflammasome [1]; read-out: maximal inhibition of IL-18 secretion,70%
same,ATPase activity of recombinant NLRP3,Human recombinant NLRP3,inhibited
same,reduction of activated caspase-1 in cell lysates,caspase-1,35%
same,reduction in Fyn phosphorylation,Fyn,35%
same,subjects reporting treatment-emergent adverse events,"Human safety study; all cohorts incl. placebo, 100-1,000 mg single and multiple dose",Seven of 35 subjects
same,relationship of reported AEs to OLT1177 (investigator),"Human safety study; all cohorts, each resolved spontaneously",unrelated
same,hematologic or coagulation values vs baseline,Human safety study; any time during the study,No significant changes
same,overall safety / toxicities in healthy humans,"Human safety study; oral doses up to 1,000 mg each day for 8 d","neither adverse effects nor biochemical or hematological changes; also recorded: safe and well-tolerated; also recorded: no clinical, hematological, or organ toxicities observed"
same,physical examination vs predrug examination,Human safety study; subjects exposed to OLT1177,no change
same,muscle ATP,muscle metabolism,higher levels
same,muscle GSH/GSSG ratio,muscle metabolism,increased
same,muscle citrate,muscle metabolism,accumulation
same,muscle oxaloacetate levels,muscle metabolism,decreased
same,muscle oxidized glutathione (GSSG) levels,muscle metabolism,decreased
same,muscle reduced glutathione (GSH),muscle metabolism,increased
same,muscle ribose phosphate levels,muscle metabolism,increased
same,muscle succinate tissue levels,muscle metabolism,decreased
same,muscle α-ketoglutarate steady-state levels,muscle metabolism,increased
same,release of IL-1β and TNFα following NLRC4 inflammasome activation,NLRC4 inflammasome,no effect
same,"mRNA levels of nlrp3, asc, caspase1, il1b, and il18",[2],no effect
same,reduction of peritoneal fluid CXCL1,[3]; [7],30%
same,reduction of peritoneal fluid IL-6,[3]; [7],44%
same,reduction of peritoneal fluid myeloperoxidase (MPO),[3]; [7],80%
same,"TNFα content in lung, liver, spleen, and skeletal muscle",[3]; [8],no significant changes
same,"total IL-1β content in lung, liver, spleen, and skeletal muscle",[3]; [8],significantly decreased
same,total intracellular pool of the IL-1β precursor,NLRP3 inflammasome [4]; LPS/ATP,without affecting
same,release of IL-1β,"NLRP3 inflammasome [4]; LPS/ATP, 0.1, 1, and 10 µM",prevented
same,steady-state phosphorylated IRAK4,IRAK4; [5],no statistically significant changes
same,phosphorylated IRAK4 after in vitro LPS,IRAK4; [6],no change
same,steady-state phosphorylated IκB,IκB; [5],no statistically significant changes
same,phosphorylated IκB after in vitro LPS,IκB; [6],significant reduction
same,release of LDH (cell death),J774A.1 cells,significantly reduced
same,BzATP-induced ion current change (P2X7R activation),P2X7R,not affected
